PMI act satM6P: PMI (human) activation, high substrate; activation factor at 20 µM; P34949; AID 1216; coupled PMI enzyme assay, resazurin fluorescence, 20 min; hits give high values; 1 = untreated enzyme, 0 = substrate-free blank; hit rate 0.34% among 190,000;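 active = activation factor of 2 or more at 20 µM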
Target sequence (P34949 whole entry, looked up): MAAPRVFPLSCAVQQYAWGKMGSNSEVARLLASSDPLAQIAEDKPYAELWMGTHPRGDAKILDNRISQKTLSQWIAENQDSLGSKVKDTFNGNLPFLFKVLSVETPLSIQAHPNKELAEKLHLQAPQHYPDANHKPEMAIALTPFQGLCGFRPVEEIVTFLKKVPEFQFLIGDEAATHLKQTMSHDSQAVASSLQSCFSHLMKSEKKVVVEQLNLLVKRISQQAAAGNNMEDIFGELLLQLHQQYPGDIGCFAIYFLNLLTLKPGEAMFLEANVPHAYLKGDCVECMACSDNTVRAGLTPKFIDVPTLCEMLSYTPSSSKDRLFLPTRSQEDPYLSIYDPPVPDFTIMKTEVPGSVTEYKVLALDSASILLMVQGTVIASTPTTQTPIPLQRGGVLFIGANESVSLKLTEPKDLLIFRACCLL
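Test system – human PMI in coupled enzyme assay · Timing – 20 min incubation at room temperature · Detection – Diaphorase-driven resazurin-to-resorufin fluorescence, excitation 544, emission 590 nm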
PMI activator: activators of human phosphomannose isomerase. purified human PMI, coupled resazurin fluorescence, 20 min; hits give high values; 1 = vehicle control, 0 substrate-free wells. activation factor at 20 µM. hit rate 0.005% among 190,000. AID 1214;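 active = activation factor of 2 or more at 20 µM, relative to plate controls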
Diaph act CS: counter-screen for diaphorase-based assays: diaphorase activators and chemical reducers; hit rate 0.005% among 190,000; AID 1229; activation factor at 20 µM; Diaphorase/resazurin coupled assay, resorufin fluorescence, 16 min; hits give high values; 1 = vehicle wells, 0 = NADH-free wells;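 active = diaphorase activity raised at least twofold by the compound at 20 µM; inactive = activation factor below 2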
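Assay system: Purified diaphorase enzyme from Clostridium kluyveri | Amount: Enzyme 0.07 U/mL final | Dosing: Compound 20 µM once, DMSO 1% | Timing: 16 min reaction at room temperature | Detection: Fluorescence, excitation 544 nm and emission 590 nm | Evaluation: Higher resorufin formation from activation or reduction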
Lmaj promast: inhibitors of Leishmania major promastigote growth; Leishmania major promastigotes, resazurin fluorescence viability; inhibition, % at 10 µM; hit rate 9% among 200,000; in the data active = inhibition above about 50%;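 note: promastigotes grown with compound for 44 hours at 28 °C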
WT yeast gro inh: growth inhibition of WT yeast, mitochondrial fusion screen. hit rate 2.1% among 190,000. AID 1362. mitochondrial fusion phenotypic screen, WT strain. inhibition, % at 10 µM; in the data active = inhibition above about 58%; tested in S. cerevisiae
Lmaj promast 1uM: inhibitors of Leishmania major promastigote growth, repeat at 1 uM. hit rate 13% among 1,100. shares compounds with Lmaj promast. AID 1258. inhibition, % at 1 µM. L. major promastigote growth, resazurin fluorescence, 48 h;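 active = inhibition above about 50% in both repeat tests, limit read from the data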
Each line names hits and unclear results; the compound was inactive in the other large screens (follow-up assays come after a bar, where shown); ! = repeats disagree. Sampled rows, rich in hits. Any-hit rate of the full collection: about 10%.

O=C(CCCCCNc1nc(=S)[nH]c2ccccc12)NCCC1=CCCCC1	none
Cc1ccc(-n2cc(CN(C)CCc3cn[nH]c3)c(-c3cccc(C)c3)n2)cc1	Lmaj promast 65 | Lmaj promast 1uM inactive
COc1cc2cc(C(c3nnnn3C3CCCC3)N(C)C3CCCCC3)c(=O)[nH]c2cc1OC (stereo not given)	none
Cn1cc(CNC(=O)C2CCCCC2)cn1	none
O=C(C1CCC(CNc2nc(=S)[nH]c3ccccc23)CC1)N1CCN(c2ccccn2)CC1 (stereo not given)	Lmaj promast 99 | Lmaj promast 1uM inactive
COC(=O)C[N+](C)(C)CC#Cc1ccccc1	Lmaj promast 53 | Lmaj promast 1uM inactive
Cc1c([N+](=O)[O-])nnn1-c1cc(Cl)cc(Cl)c1	Lmaj promast 50 | Lmaj promast 1uM inactive
Cn1c(SCc2ccccc2F)nnc1-c1ccccn1	none
Cc1ccc(/C=N/Nc2ccc(C(=O)O)cc2)o1	none
CCOC(=O)c1c(NC(=O)c2ccccc2Cl)sc2c1CCc1ccccc1-2	none
COc1ccc2[nH]c(C)c(C(=O)CN3CCN(C(=O)c4ccco4)CC3)c2c1	none
Nn1c(-c2ccccc2Cl)nnc1-c1ccccc1Cl	PMI act satM6P 2.2, Lmaj promast 76 | Lmaj promast 1uM inactive
COc1ccccc1/C=C/CN1CCOCC1	none
CCC(=O)Nc1cc(C(=O)O)ccc1Sc1ccc(Cl)cc1	none
CCOC(=O)c1c2c(n(C)c1C)C(=O)C(=O)c1ccc(Br)cc1-2	Lmaj promast 100 (no result: PMI act satM6P, PMI activator, Diaph act CS, WT yeast gro inh) | Lmaj promast 1uM 98
Cc1ccc(-c2csc(=S)n2CC(=O)OCC(=O)NC(C)C(C)C)cc1 (stereo not given)	Lmaj promast 64 | Lmaj promast 1uM inactive
CCC(C)(C)NC(=O)c1cc(S(=O)(=O)N2CCCCC2)ccc1N1CCOCC1	none
O=C(/C=C/c1ccccc1[N+](=O)[O-])c1ccccc1Br	Lmaj promast 100, WT yeast gro inh 69 | Lmaj promast 1uM inactive
COc1ccc(Cc2nc(-c3ccc(NC(=O)c4cccnc4)cc3)no2)cc1	none
CCN1CCN(CC2CC3C=CC2C3)CC1 (stereo not given)	none
COc1ccc(N2C(=O)[C@@H]3[C@H](C2=O)[C@H]2c4ccccc4C=CN2[C@@H]3C(C)=O)cc1	none
CC1(/[N+]([O-])=C/c2ccccc2F)CCCCC1=O (stereo not given)	none
COc1cc(Cl)ccc1NC(=O)COc1ccccc1C(=O)N1CCN(c2ccc(O)cc2)CC1	Lmaj promast 63 | Lmaj promast 1uM inactive
CCOc1ccc(C(=O)N(c2ccccn2)C2CCCCC2)cc1	none
O=C(NCC1c2ccccc2CCN1C(=O)CN1C(=O)c2ccccc2C1=O)C1CCCCC1 (stereo not given)	none
CCOc1ccc(/C=C(/NC(=O)c2ccccc2Cl)C(=O)O)cc1	none
Cc1ccc(-c2csc3ncnc(Sc4nnc(CN5CCCCCC5=O)o4)c23)cc1	Lmaj promast 99 | Lmaj promast 1uM inactive
Cc1cc(C)c(S(=O)(=O)c2c(C)cccc2C)c(OCC(C)C)n1	Lmaj promast 96 | Lmaj promast 1uM inconclusive
Fc1ccc(-n2c(-c3ccc4ccccc4n3)n[nH]c2=S)cc1	none (no result: PMI act satM6P, PMI activator, Diaph act CS)
CC12COC3(P(=O)(c4ccccc4)c4ccccc4)CC1CCC23CP(=O)(c1ccccc1)c1ccccc1 (stereo not given)	Lmaj promast 62 | Lmaj promast 1uM inactive
O=C(Nc1ccc2c(c1)OCCO2)c1cncc(Br)c1	none
CC1=Nc2cccc3cccc(c23)N1	Lmaj promast 100 | Lmaj promast 1uM inactive
O=C(Nc1ccc(OC(F)(F)F)cc1)c1[nH]ncc1[N+](=O)[O-]	none
O=C(CSC1=NCCN1)NC12CC3CC(CC(C3)C1)C2	Lmaj promast 100.3 | Lmaj promast 1uM inactive
COC(=O)C(CC(=O)c1ccc(Br)cc1)n1ccnc1 (stereo not given)	Lmaj promast 79 | Lmaj promast 1uM inactive
CN(C)CCCN=c1cc(-c2ccccc2)oc2ccc(Cl)cc12	Lmaj promast 100 | Lmaj promast 1uM 89
CC(C)c1ccc(/C=N/Nc2ccc(C(=O)O)cc2)cc1	PMI act satM6P 2.5, Lmaj promast 56.6 | Lmaj promast 1uM inactive

Source: PubChem BioAssay
